# Assay results reported in ChEMBL document CHEMBL4219067, “Synthesis and activity evaluation of a series of cholanamides as modulators of the liver X receptors” (Bioorg Med Chem, 2018).
# The source made the active and inactive calls. The rule behind the calls is not given here.
# Key:
# Assay type in all cases: cell-based
# [1] = biological target: T1, Oxysterols receptor LXR-alpha (Homo sapiens) (UniProt Q13133); experiment: Agonist activity at human full length LXRalpha expressed in […] cells co-expressing human pSG5/RXRalpha at 10 uM after 18 hrs by luciferase reporter gene assay relative to GW3965
# T1 sequence (whole entry): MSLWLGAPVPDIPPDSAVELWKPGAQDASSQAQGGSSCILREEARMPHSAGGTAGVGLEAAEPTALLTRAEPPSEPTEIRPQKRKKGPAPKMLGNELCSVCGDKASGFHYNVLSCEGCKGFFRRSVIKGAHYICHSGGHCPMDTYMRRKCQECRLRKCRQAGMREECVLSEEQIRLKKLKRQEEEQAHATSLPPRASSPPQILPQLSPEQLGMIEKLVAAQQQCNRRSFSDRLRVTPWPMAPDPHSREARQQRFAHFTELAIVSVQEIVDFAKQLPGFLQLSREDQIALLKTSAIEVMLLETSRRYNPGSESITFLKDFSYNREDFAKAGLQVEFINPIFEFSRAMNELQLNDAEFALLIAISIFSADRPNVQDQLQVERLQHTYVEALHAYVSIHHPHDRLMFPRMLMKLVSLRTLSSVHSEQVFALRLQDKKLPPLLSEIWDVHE
# Summary of the method: (§1)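 BHK21 cells co-transfected with an RXR plasmid, a full-length human LXRα or LXRβ expression vector and the pGL3/LRELuc reporter. Steroids were added alone at 10 µM and luciferase activity was read. Activity is expressed as % induction relative to GW3965 1 µM (100%). Means ± S.E. of 3 independent experiments; one-way ANOVA with Dunnett's test versus the no-steroid control.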
# [2] = biological target: T2, Oxysterols receptor LXR-beta (Homo sapiens) (UniProt P55055); experiment: Agonist activity at human full length LXRbeta expressed in […] cells co-expressing human pSG5/RXRalpha at 10 uM after 18 hrs by luciferase reporter gene assay relative to GW3965; summary of the method: as §1
# T2 sequence (whole entry): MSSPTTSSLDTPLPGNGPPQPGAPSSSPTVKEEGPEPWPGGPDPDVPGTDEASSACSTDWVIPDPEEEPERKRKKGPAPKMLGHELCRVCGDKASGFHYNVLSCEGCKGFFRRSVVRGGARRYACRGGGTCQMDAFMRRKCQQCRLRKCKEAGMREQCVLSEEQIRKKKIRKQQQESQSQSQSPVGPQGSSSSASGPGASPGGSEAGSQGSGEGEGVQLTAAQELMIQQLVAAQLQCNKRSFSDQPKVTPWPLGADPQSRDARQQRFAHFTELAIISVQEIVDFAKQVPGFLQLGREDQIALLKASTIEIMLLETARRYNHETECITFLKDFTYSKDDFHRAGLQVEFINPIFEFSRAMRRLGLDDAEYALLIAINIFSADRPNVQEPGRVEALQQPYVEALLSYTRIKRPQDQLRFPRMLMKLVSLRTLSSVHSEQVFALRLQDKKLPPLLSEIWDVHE
# [3] = biological target: T1, Oxysterols receptor LXR-alpha (Homo sapiens); experiment: Antagonist activity at human full length LXRalpha expressed in […] cells co-expressing human pSG5/RXRalpha assessed as inhibition of GW3965-induced receptor activation at 10 uM after 18 hrs by luciferase reporter gene assay
# Summary of the method: (§2)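 Antagonist mode in BHK21 cells co-transfected with an RXR plasmid, a full-length human LXRα or LXRβ vector and the pGL3/LRELuc luciferase reporter. Steroids at 10 µM were co-administered with the synthetic agonist GW3965. Luciferase output is given as % of the GW3965 1 µM response. Means ± S.E., n=3 independent experiments; Dunnett's test after one-way ANOVA.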
# [4] = biological target: T2, Oxysterols receptor LXR-beta (Homo sapiens); experiment: Antagonist activity at human full length LXRbeta expressed in […] cells co-expressing human pSG5/RXRalpha assessed as inhibition of GW3965-induced receptor activation at 10 uM after 18 hrs by luciferase reporter gene assay; summary of the method: as §2
SMILES,Activity [1],Activity [2],inhibition [3],inhibition [4]
C[C@H](CCC(=O)N(C)C)[C@H]1CC[C@H]2[C@@H]3CC[C@@H]4C[C@H](O)CC[C@]4(C)[C@H]3CC[C@]12C,Active,inactive,,
C[C@H](CCC(=O)N(C)C)[C@H]1CC[C@H]2[C@@H]3CC[C@H]4C[C@@H](O)[C@@H]5C[C@]4(CO5)[C@H]3CC[C@]12C,inactive,inactive,Active,Active
C[C@H](CCC(=O)N(C)C)[C@H]1CC[C@H]2[C@@H]3CC=C4C[C@@H](O)CC[C@]4(C)[C@H]3CC[C@]12C,Active,Active,Active,Active
C[C@H](CCC(=O)N(C)C)[C@H]1CC[C@H]2[C@@H]3C[C@@H]4OC[C@@]5(CC[C@@H](O)C=C45)[C@H]3CC[C@]12C,Active,,,inactive
C[C@H](CCC(=O)N(C)C)[C@H]1CC[C@H]2[C@@H]3CC[C@H]4C[C@H](O)[C@@H]5C[C@]4(CO5)[C@H]3CC[C@]12C,inactive,inactive,Active,Active
C[C@H](CCC(=O)N(C)C)[C@H]1CC[C@H]2[C@@H]3C[C@H](O)[C@@H]4C[C@H](O)CC[C@]4(C)[C@H]3CC[C@]12C,,Active,Active,Active
